Only some compounds are listed: those with a hit (about 5.8% of all), similar ones and a draw of the others.
IDH1 mut inh: blocks human IDH1 R132H reductase activity; AID 624101; 70,000 tested, 0.18% active; inhibition, % at 10 µM; diaphorase/resazurin fluorescence, 60 min; O75874; in the data active = inhibition above about 34%;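 note: 0% = DMSO and 100% = no enzyme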
Pf Dd2 growth: inhibitors of Plasmodium falciparum Dd2 growth | P. falciparum Dd2 growth, SYBR Green, 72 h; active compounds read low | activity change, % at 10 µM | 94,000 tested, 2.3% active | AID 1159554; in the data active = activity change below about -80%
Tcruzi prolif: blocks T. cruzi growth in NIH3T3 culture; T. cruzi beta-gal in NIH3T3, GalScreen luminescence, 90 h; 77,000 tested, 5.9% active; AID 624255; inhibition, % at 8.34 µM;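 active = mean inhibition above about 93%, with at least 55% of replicates each passing it, limit read from the data, passing the limit was not always enough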
GASC1 inh: inhibitors of human demethylase GASC-1 KDM4C | Q9H3R0 | GST-KDM4C 2-372, H3K9me3 peptide, LANCE TR-FRET | inhibition, % at 12.5 µM | 96,000 tested, 0.15% active;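 active = mean replicate inhibition above about 25%, with at least 55% of replicates also reaching it, limit read from the data, passing the limit was not always enough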
Target sequence (Q9H3R0 2-372 limits assumed): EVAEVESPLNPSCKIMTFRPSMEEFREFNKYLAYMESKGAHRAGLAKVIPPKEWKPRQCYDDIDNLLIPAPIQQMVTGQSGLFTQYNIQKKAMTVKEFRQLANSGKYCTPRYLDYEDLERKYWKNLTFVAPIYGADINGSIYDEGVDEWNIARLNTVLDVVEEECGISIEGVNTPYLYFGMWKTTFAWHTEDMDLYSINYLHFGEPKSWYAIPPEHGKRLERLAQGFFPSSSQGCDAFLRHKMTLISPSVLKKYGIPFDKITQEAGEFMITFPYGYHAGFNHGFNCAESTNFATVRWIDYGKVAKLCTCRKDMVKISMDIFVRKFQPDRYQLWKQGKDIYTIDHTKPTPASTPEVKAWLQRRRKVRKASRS
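Compound: one test concentration per compound; Material: GST-GASC-1 enzyme fragment 2-372; Amount: GASC-1 enzyme at 10 nM final in reaction; Also added: H3K9me3 peptide substrate, Fe(II), 2-oxoglutarate; Technique: LANCE TR-FRET; Times: 30 min demethylation and 1 h detection at room temperature.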
Starred values were filed as active, the others as inactive; x = no result shown.

SMILES	IDH1 mut inh	Pf Dd2 growth	Tcruzi prolif	GASC1 inh
N#C[C@@H]1[C@@H](c2ccc(C#Cc3cccnc3)cc2)[C@@H](CO)N1C(=O)C1CC1	x	15	37	0
N#C[C@H]1[C@H](c2ccc(C3=CCCCC3)cc2)[C@H](CO)N1C(=O)NC1CCCC1	x	-37	x	-1
CN1c2ccc(C#Cc3cccnc3)cc2[C@@H]2[C@@H](CCN2S(=O)(=O)c2ccccc2F)[C@@H]1CO	x	-88*	101	-1
CCC(=O)Oc1c(S(=O)(=O)c2ccccc2)c(C)nn1C(C)(C)C	1	x	x	x
C[C@@H]1CN([C@H](C)CO)C(=O)c2cc(C#CCc3ccccc3)cnc2O[C@@H]1CN(C)CC1CC1	-2	-81*	26	-1
C[C@@H]1CN([C@@H](C)CO)S(=O)(=O)c2ccc(-c3ccc(C(=O)N(C)C)cc3)cc2O[C@H]1CN(C)Cc1ccc2c(c1)OCO2	x	-84*	x	-1
Cc1ccc(S(=O)(=O)NC[C@@H]2CC[C@@H]3[C@@H](CN3C(=O)CN(C)C)O2)cc1	x	3	x	x
C[C@H](CO)N1C[C@H](C)[C@H](CN(C)Cc2ccc(Oc3ccccc3)cc2)Oc2ccc(NC(=O)CCCCCC(=O)Nc3ccccc3N)cc2CC1=O	x	-84*	27	0
C[C@@H]1CCCCO[C@@H](CN(C)CC2CC2)[C@H](C)CN([C@H](C)CO)C(=O)c2cc(NC(=O)Nc3ccc(C(F)(F)F)cc3)ccc2O1	4	-69	53	0
O=C(C[C@@H]1CC[C@H]2[C@@H](COC[C@H](O)CN2C(=O)Nc2ccc(Cl)c(Cl)c2)O1)NCc1ccccc1	x	3	94	0
C[C@H](CO)N1C[C@H](C)[C@@H](CN(C)C(=O)c2ccccn2)Oc2ncc(Br)cc2C1=O	8	15	x	26*
C[C@@H]1CN([C@@H](C)CO)C(=O)c2cc(NC(=O)Nc3ccc(F)cc3)ccc2O[C@@H](C)CCCCO[C@@H]1CN(C)C(=O)C1CCCCC1	x	-85*	19	0
COc1ccc(CN(C)C[C@H]2OCCCC[C@@H](C)Oc3ccc(NC(=O)Nc4ccc(C(F)(F)F)cc4)cc3C(=O)N([C@@H](C)CO)C[C@H]2C)cc1	x	-88*	56	x
C[C@H]1CN([C@@H](C)CO)C(=O)c2cc(NC(=O)Cc3cn(C)c4ccccc34)ccc2O[C@@H]1CN(C)S(=O)(=O)c1ccccc1	x	-84*	13	x
COc1cccc(C#Cc2ccc([C@H]3[C@H](C#N)N(C(=O)C4CCCC4)[C@H]3CO)cc2)c1	x	-57	x	-4
COc1ccc2c3c(n(C)c2c1)[C@@H](CO)N(C(=O)c1ccc(F)cc1)CC31CCN(C(=O)Nc2ccc(F)cc2)CC1	x	-87*	x	0
CNC[C@H]1[C@@H](c2ccccc2)[C@@H](CO)N1C(=O)Nc1cccc(OC)c1	x	-7	33	-5
C[C@@H]1CN([C@@H](C)CO)C(=O)c2cc(C#Cc3ccccc3)cnc2O[C@H]1CN(C)C(=O)CCN1CCCCC1	0	-88*	57	0
Cc1noc(C)c1NC(=O)Nc1ccc2c(c1)C(=O)N([C@H](C)CO)C[C@H](C)[C@@H](CN(C)S(=O)(=O)c1ccc(Cl)cc1)OCCCC[C@@H](C)O2	-2	-11	3	x
COc1ccc(NC(=O)N(C)C[C@@H]2OCCCC[C@H](C)Oc3ccc(NC(=O)Nc4ccc(C(F)(F)F)cc4)cc3C(=O)N([C@@H](C)CO)C[C@@H]2C)cc1	0	-7	120*	-2
Cc1ccc(-c2ccccc2[C@H]2[C@@H](C#N)N(C(=O)c3cccc(F)c3)[C@H]2CO)cc1	x	-91*	x	0
O=C(C1CCCC1)N1CC2(C1)[C@@H](c1ccccc1)[C@H](CO)N2Cc1ccc(Cl)cc1	x	-85*	x	1
COc1ccc(C#Cc2cccc(-c3nc(C(=O)N[C@@H]4CCN(Cc5ccccc5)C4)cc4c3[C@H](CCO)N(S(=O)C(C)(C)C)C4)c2)cc1OC (stereo partly specified)	x	-84*	x	x
C[C@@H]1CN([C@@H](C)CO)S(=O)(=O)c2ccc(C#CC3CC3)cc2O[C@@H]1CN(C)C(=O)C1CCC1	x	12	66	1
Cc1ccc(S(=O)(=O)NCC(C)O)cc1-c1nnc2c3ccccc3c(C)nn12 (stereo unspecified)	0	x	x	x
COCC(=O)N1CC2(CCN(S(C)(=O)=O)CC2)c2c(n(C)c3cc(OC)ccc23)[C@@H]1CO	x	36	x	-1
Cc1ccccc1S(=O)(=O)N1CCCCN2[C@H](CO)[C@H](c3ccc(-c4cccc(F)c4)cc3)[C@@H]2C1	x	-14	81	-2

Screening data: PubChem, Broad Institute
